Tested on: Neutrophil
Assay: Inhibition of fMLP-induced superoxide production in human neutrophils
Format: functional, cell-based
Summary of the method: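 Neutrophils from venous blood of healthy volunteers (20-35 years), isolated by double-gradient Ficoll-Hypaque centrifugation with hypotonic lysis of red cells. Cells at 1 × 10⁶ cells/mL preincubated with test agent (100 µmol/L) 5 min at 37 °C, then stimulated with fMLP (1 µmol/L) in presence of ferricytochrome c (0.5 mg/mL). Extracellular superoxide read continuously by ferricytochrome c reduction at 550 nm. Inhibition % = [(control−resting)−(compound−resting)]/(control−resting) × 100. Three independent experiments, SEM; ibuprofen positive control.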

| Compound | IC50 [µM] |
| --- | --- |
| C[C@H]1[C@H](O)CC[C@@H]2[C@]1(C)CC[C@H]1[C@@]2(C)CC[C@@]2(C)[C@@H]3CC(C)(C)CC[C@]3(C)CC[C@]12C | > 100 |
| C=C(CC[C@@H](C)[C@H]1CC[C@H]2C3=C(C(=O)C[C@]12C)[C@@]1(C)CCC(=O)[C@@H](C)[C@@H]1CC3=O)[C@H](C)C(=O)O [ANTCIN B] | 9.82 |
| C=C(CC[C@@H](C)[C@H]1CC[C@H]2C3=C(C(=O)C[C@]12C)[C@@]1(C)CCC(=O)[C@@H](C)[C@@H]1CC3)[C@H](C)C(=O)O [ANTICIN A] | 8.55 |
| COc1cc(OC)c(OC)c(C)c1C#CC(C)=O [ANTROCAMPHIN B] | > 100 |
| C=C(CC[C@@H](C(=O)O)[C@H]1CC[C@@]2(C)C3=CC[C@H]4C(C)(C)[C@@H](O)CC[C@]4(C)C3=CC[C@]12C)C(C)C [DEHYDROEBURICOIC ACID] | 77.5 |
| CC(C)Cc1ccc(C(C)C(=O)O)cc1 (configuration not stated) [IBUPROFEN] | 27.5 |
| c1cc2c(cc1[C@H]1OC[C@H]3[C@@H]1CO[C@@H]3c1ccc3c(c1)OCO3)OCO2 [SESAMIN] | 90.2 |

Other lines, results leading:

| IC50 [µM] | Compound |
| --- | --- |
| 26.1 | COc1cc(C)c(OC)c2c1OCO2 |
| > 100 | COc1c(C)c(-c2c(C)c(OC)c3c(c2OC)OCO3)c(OC)c2c1OCO2 |
| > 100 | COc1cc(C(=O)Cl)c(OC)c(OC)c1OC |
| 9.33 | C=C(C)C#Cc1c(OC)cc(OC)c(OC)c1C [ANTROCAMPHIN A] |
| > 100 | COc1cc(OC)c(OC)c(C)c1C#C[C@@]1(C)OC(=O)O[C@@]1(C)C#Cc1c(OC)cc(OC)c(OC)c1C [ANTRODIOXOLANONE] |

Reference: ChEMBL document CHEMBL1143728, “Anti-inflammatory benzenoids from Antrodia camphorata” (J Nat Prod, 2007)
